System: MS2 coat protein
Experiment: apparent Kd, MS2 coat protein; higher = weaker binding; RNA-MaP array
Summary of the method: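 For each design, the apparent Kd is the median of binding-curve fits across its clusters. Designs measured on fewer than 10 clusters were dropped. The RNAs were transcribed from sequenced DNA templates on an Illumina sequencing chip and incubated at room temperature, with or without input ligand, with fluorescently labeled MS2 coat protein at 1.5 nM to 3 μM.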

[1] = designed as: OFF switch for flavin mononucleotide, no ligand
[2] = ligand present: flavin mononucleotide, designed as: OFF switch for flavin mononucleotide
[3] = designed as: ON switch for tryptophan, no ligand
[4] = ligand present: tryptophan, designed as: ON switch for tryptophan
[5] = designed as: ON switch for flavin mononucleotide, no ligand
[6] = ligand present: flavin mononucleotide, designed as: ON switch for flavin mononucleotide
[7] = designed as: OFF switch for tryptophan, no ligand
[8] = ligand present: tryptophan, designed as: OFF switch for tryptophan

Row | Sequence | apparent Kd [1] [nM] | apparent Kd [2] [nM] | apparent Kd [5] [nM] | apparent Kd [6] [nM] | further results
1 | GGACACGAAGGAUAUACCCAAUGCCUGAGAAAACUCAUGGGACAUGAGGAUCACCCAUGUAGAAGGUCGUUAAA | 558 | 416 | – | – | –
2 | GACAUGAGGAUCACCCAUGUGAAGCAUGGUGGGCGCUCGUCCUAGGAUAUCUGCAAGUAGCUAGGAGAGAAGGAGGUAGCCAAA | 76.3 | 57.6 | – | – | –
3 | CUAAGAUAAGAAGGAUAUAAAACAUGAGGAUCACCCAUGUAAAAGUACAUCACACUACAAAUGGAUUAGAAGGUCUUAAUAACC | 10.2 | 8.47 | – | – | –
4 | CCUUAACAUGAGGAUCACCCAUGUCUGGAUACCAGAUACAGAUAAAUCCCUUGGCAGCCAAAAUAUGAAAGAAAUAAAAUAAGAA | – | – | – | – | apparent Kd (designed as: ON switch for theophylline, no ligand): 41.3 nM; apparent Kd (ligand present: theophylline, designed as: ON switch for theophylline): 48.9 nM
5 | AACCACGAGUCGGCCGCCACUUGCAACUAGUUUCAGAAGCAGAAACAUGAGGAUCACCCAUGUCGAAGGACCGGGACUUUACAGG | – | – | – | – | apparent Kd [3]: 23.2 nM; apparent Kd [4]: 18.7 nM
6 | CUCAGGCUGCGAGGAUAUCCGUCGAAUCAAACAGGAGAAGGCGCAUACAUGAGGAUCACCCAUGUGCUGACUUGUCCGUGAAUC | 5.46 | 6.37 | – | – | –
7 | UGCAGGCGAACAGGAUAUCACACAUGAGGAUCACCCAUGUAAACUACUUAAGAAAGGGAGCCUCGUGAGAAGGGUUUCUUUGGG | 74.6 | 60.1 | – | – | –
8 | GGACGGUGGUGAGGAUAUUGUCACAUGAGGAUCACCCAUGUCGUCUGGGAGCGGACUCCUCGGUCCAAGAAGGCACGACCAGCC | 246 | 431 | – | – | –
9 | AAGGACAUGAGGAUCACCCAUGUAGAGGAGCGAGGACCGGUACGGCCGCCACUCGGUGACAUUCGAUAAUGCCGAAUAAGACAUC | – | – | – | – | apparent Kd [3]: 23.6 nM; apparent Kd [4]: 22.6 nM
10 | AAUACAAAACAUGAGGAUCACCCAUGUCCCGAGACUAAACUAAGAAGGUGACCAACCAAAAGGGUCAAGGAUAUUAGGAUCUAU | – | – | 28.9 | 13.4 | –
11 | CAUCCUCUUUGACAUGAGGAUCACCCAUGUAUUGCAGUGACCAGAAGGCGUUCCCACAAAGUGGACGAGGAUAUGGAAAAGCCG | 193 | 184 | – | – | –
12 | GCGACAUGAGGAUCACCCAUGUGCCUCGUGUUAUUCUCUUUAAGAAGGAACGGGUAGCUCUAUUGUUAGGAUAUUAAUGGAAUU | 689 | 724 | – | – | –
13 | UUCAUCAACACAGGAUAUUCCGUCACAUGAGGAUCACCCAUGUAGCGCGUAGAUUACGGGCUUUCGAAGAAGGGUGUAAAGUCC | – | – | 54.2 | 43.3 | –
14 | GGAAAGUCUGAGAAGGGAUGAAGACAUGAGGAUCACCCAUGUGAAGGCCACUGGCUCCACAAGUAUCAGGAUAUCAGCAUAGCG | – | – | 36.3 | 20.6 | –
15 | GUUCGGCGAGGAUAUCUGCUACAGUACAUGAGGAUCACCCAUGUGGGUUAUGUCCGGUCCAGAGAAGGCGCUGCCA | 33.4 | 47.9 | – | – | –
16 | GACGAGUGCGAGUCACAUGAGGAUCACCCAUGUAACCAUGGGCAGGAUAUCUACCAGUUACUUUCAGAGAAGGGCCAACGAACU | – | – | 419 | 108 | –
17 | CAGACGUAGAUUACAUGAGGAUCACCCAUGUCAUACCAGAUCAGAAGGGUUCUAGAGCGUACUCAACAGGAUAUGAUAAGUCCC | – | – | 18.3 | 16.5 | –
18 | CGUACAGUCGAAGGAUAUUCGCGGGAGUUUGCCGAAGAAGGUCGCUAGUAGGGUGACAUGCUGUGACAUGAGGAUCACCCAUGU | 165 | 239 | – | – | –
19 | GUCAUGUUAGGAUAUACACGUACCCGCCGACAGCCAGCAAUGUAGAAGGAACAUGAGGAUCACCCAUGUCGUGG | 15.2 | 31.5 | – | – | –
20 | CAAACAUUAUCAGGAUAUGUGCAAGAUCCGACAUGAGGAUCACCCAUGUUGCGGCAUCUCGGUUGACAGAAGGGAUCAUCGCCU | – | – | 11.2 | 10.1 | –
21 | UAGAGCCAGUCGGCCGCCACUCUCCAUAUGUGAGCCUUUAAGUUCUACAUGAGGAUCACCCAUGUGAGGACCGGGACCGAAUCUA | – | – | – | – | apparent Kd [7]: 60.3 nM; apparent Kd [8]: 80.7 nM
22 | AUAAGUAUAGGAUAUACAGGUAAGCGUUCUUACCGAUCCAGACAUGAGGAUCACCCAUGUAGAAGGAUACGUCU | 8.18 | 7.87 | – | – | –
23 | CGAAACAUGAGGAUCACCCAUGUGUAGAUCCUGCAAGCAUAUAGAAGGUCGUCACUCCGUCACGCGAAGGAUAUAUUAAGUGCC | 210 | 168 | – | – | –

Row | Sequence | apparent Kd [1] [nM] | apparent Kd [2] [nM] | apparent Kd [5] [nM] | apparent Kd [6] [nM] | further results
24 | UUUAAGAGAGGAUAUGUAGAAUAUAACAUGAGGAUCACCCAUGUACAGAGUGUUAAAGUCACAGAAGGCUCCAUGU | 27.5 | 20.6 | – | – | –
25 | CGAGUGUGAGGAUAUCAGUUCAAUAGGGCUACGCCGUGUCGUGAGAAGGCACAUGAGGAUCACCCAUGUAAUAA | 58.3 | 122 | – | – | –
26 | GUACCACUCAAGAAGGACCUAGUUCACUAACCUGUGACAUGAGGAUCACCCAUGUGGCUAUUGCGGUAGGAUAUUGAAGACCGG | – | – | 157 | 69.1 | –
27 | UAACUCAAGUAACAGGAUAUGAGUGCGGAUACAUGAGGAUCACCCAUGUUGACGAUAACCGGACAACAGAAGGGUACCUAACUUGG | – | – | 33.5 | 22.2 | –
28 | UAGGUGCUCUAAGGAUAUUAUACAUGAGGAUCACCCAUGUGGCGACCAAGGGUAGAAGAGGAACUUAAGAAGGUAGAUGUAUAG | 43.2 | 34 | – | – | –
29 | UUGAAGAAUCACAUGAGGAUCACCCAUGUCAGGGUGAGUUUUGAGGAUAUACCGCCCAGGACUCGGUAGAAGGCAAGAAAUUAA | 553 | 562 | – | – | –
30 | GUCGUCACAGGAUAUACAUGAGGAUCACCCAUGUUCCCGUGUAAAUGGGUUGUGUUAGGUAGAAGGGUGCACGC | 17.4 | 27.8 | – | – | –
31 | CCGUACCCGGAGAAGGAAGUCGUUGGAUGGCCAACAUGAGGAUCACCCAUGUGAUUUCAACUUACUUAGGAUAUCCAAAAUGAG | – | – | 58.4 | 24.1 | –
32 | GUGCAAAACCAGAAGGGACAUUAAAGGGUAAAGUCAGGAUAUGGCACAUGAGGAUCACCCAUGUAGACUAGACGCGUUAUUUUC | – | – | 9.99 | 9.11 | –
33 | UUACAUACCUUAGGAUAUCAUCGUAGUAGGGCAAUAUAACAUGAGGAUCACCCAUGUCUCGUGCGUGAGAAGGAAGAACGUCAU | – | – | 32.7 | 27.8 | –
34 | CCAGCCCUUCUAGAUACCAGCUUUCAAUAUAAGACAACUCACAUGAGGAUCACCCAUGUUAGCCCUUGGCAGCUAAGAUCCACAA | – | – | – | – | apparent Kd (designed as: OFF switch for theophylline, no ligand): 52.1 nM; apparent Kd (ligand present: theophylline, designed as: OFF switch for theophylline): 57.3 nM
35 | UAUGGCAACUUAGGAUAUCAAUGCAUCGAUUAUUGAGAAGGAAGAAACAUGAGGAUCACCCAUGUCUCUACAGGGAUAAGGACC | 7.38 | 7.98 | – | – | –
36 | UUGCUCUCUUCGGCCGCCACUACACGCGAGUUGACGACUGGCGGACAUGAGGAUCACCCAUGUCAUAGGACCGGGAAUCACGCUG | – | – | – | – | apparent Kd [3]: 13.4 nM; apparent Kd [4]: 13.8 nM
37 | UUCCUUGUCGAGAAGGAAUGGCACUUGAGGCGAUUAGGAUAUCGAUACAUGAGGAUCACCCAUGUUGUGUCUCAUAGUAUGACA | 12 | 12.4 | – | – | –
38 | AUCGGUAAAACUCAGGAUAUAGAAAUAGACACAUGAGGAUCACCCAUGUUAACUACACAAAGAAUCUAGAAGGGAGCAGGUGUCUA | – | – | 78.2 | 44.9 | –
39 | CGGCAUGGAACAGGAUAUGGGUAAUUCAUUUGACCAGAAGGGUUCUUCAGCAGCCGUUGCACAUGAGGAUCACCCAUGUCAUAU | – | – | 29.7 | 10 | –
40 | CUGGAUCCGGGAGGAUAUAGACGUUCAGCCUCGUUGCUAACAAGACAUGAGGAUCACCCAUGUAUCUAGAAGGCCCGCCUGGGA | – | – | 19.8 | 13.8 | –
41 | UCACACGUUGUAGGAUAUGUCACGCAUAGAACAUGAGGAUCACCCAUGUAUCCCUGUCAUGCCAGACAGAAGGACACUAACGCG | 55.5 | 129 | – | – | –
42 | AUGUCCUAAACGGCCGCCACUUACAUGAGGAUCACCCAUGUUUACCGAUAUGGUUGUUGCUUUCCAAGGACCGGGUUUAAUCUGC | – | – | – | – | apparent Kd [7]: 12.7 nM; apparent Kd [8]: 13.5 nM
43 | ACAUGAGGAUCACCCAUGUAAAUGAUAUGUCACCAUGAUGUUAGAAGGAAAGCGGAAAGUCAAUUUUAGGAUAUAAUGUAUUGA | – | – | 11.9 | 8.51 | –
44 | GCAACAUGUUCAGGAUAUACGCUACAAACUCGUGUAGAAGGGAAGGAUACAAUUACAUGAGGAUCACCCAUGUGUUAUCCGAUU | – | – | 23.7 | 20.8 | –
45 | ACAUCUUGUACGGCCGCCACUAACAGAUUCAGCGUCGGAGCCAACUACAUGAGGAUCACCCAUGUUAGGACCGGGUACUGUCCAC | – | – | – | – | apparent Kd [7]: 17.7 nM; apparent Kd [8]: 34.9 nM
46 | AUAUCCUCAACAGGAUAUACACGUGACUAAAUGGUAGAAGGGUUAGCAGACGACAUGAGGAUCACCCAUGUUUAGGAUAAAGCG | – | – | 10.7 | 9.66 | –

Reference: the EternaBench riboswitch data
